In assay [1] the test system is Aspergillus fumigatus. Briefly: Antifungal activity against Aspergillus fumigatus ATCC 46645 assessed as growth inhibition after 24 hrs by checkerboard method. Format: functional, organism-based. Conditions: ATCC 46645, 24 h. In outline:
(§1)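 Checkerboard of double dilutions: caspofungin at final 0.24–0.00018 μg/mL (columns) crossed with test compound at final 8–0.015 μg/mL (rows) in the central 80 wells of one plate. Caspofungin dose–response curves gave IC50 values at each compound level.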

In assay [2] the test system is Candida albicans. The experiment in a line: Antifungal activity against Candida albicans MY1055 after 24 hrs by 2-fold serial dilution method. Conditions: MY1055, 24 h. Format: functional. A digest of the protocol: (§2)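 Cells were inoculated at 10^5 CFU/mL into 2-fold serial compound dilutions in growth medium and incubated at 37 °C. The MIC was recorded after 24 h as the lowest concentration inhibiting visible growth. Where given, the MIC80 is 80% inhibition, reported as prominent inhibition.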

For another assay, the system named is Candida parapsilosis. The experiment in a line: Antifungal activity against Candida parapsilosis ATCC 22019 after 24 hrs by 2-fold serial dilution method. Format: functional. The conditions noted are these: ATCC 22019, 24 h. In outline:
as §2

Assay [3] relates to Candida albicans. The experiment in a line: Antifungal activity against Candida albicans MY1055 after 24 hrs by 2-fold serial dilution method in presence of 50% mouse serum. Conditions: MY1055, 24 h. Format: functional.
The subject of a further assay is Candida tropicalis. The experiment in a line: Antifungal activity against Candida tropicalis ATCC 750 after 24 hrs by 2-fold serial dilution method. The class given is functional. The conditions noted are these: ATCC 750, 24 h. A digest of the protocol: as §2
The subject of assay [4] is Nakaseomyces glabratus. Briefly: Antifungal activity against Candida glabrata ATCC 90030 after 24 hrs by 2-fold serial dilution method. The class given is functional. The conditions noted are these: ATCC 90030, 24 h. In outline: as §2
Assay [5] deals with Aspergillus fumigatus. Briefly: Antifungal activity against Aspergillus fumigatus MF5668 after 48 hrs by 2-fold serial dilution method. The class given is functional. The conditions noted are these: MF5668, 48 h. In outline:
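Broth microdilution MIC test: the inoculum was 10^5 CFU/mL, with a 2-fold serial dilution of compound in growth medium at 37 °C. The MIC was read after 48 h incubation as the lowest concentration inhibiting visible growth. Where given, the MIC80 is 80% inhibition, reported as prominent inhibition.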

The next assay has as its system Pichia kudriavzevii. Briefly: Antifungal activity against Candida krusei ATCC 6258 after 24 hrs by 2-fold serial dilution method. The class given is functional. The conditions noted are these: ATCC 6258, 24 h. A digest of the protocol:
as §2

The test system of another assay is Clavispora lusitaniae. The experiment in a line: Antifungal activity against Clavispora lusitaniae ATCC 34449 after 24 hrs by 2-fold serial dilution method. Format: functional. Conditions: ATCC 34449, 24 h. A digest of the protocol:
as §2

Assay [6] relates to Candida albicans. Briefly: Potentiation of caspofungin-induced antifungal activity against Candida albicans MY1055 at 1 ug/ml after 24 hrs by checkerboard method. Format: functional, organism-based. A digest of the protocol: as §1
Assay [7] has as its system Aspergillus fumigatus. The experiment in a line: Antifungal activity against Aspergillus fumigatus ATCC 46645 at 8 ug/ml after 24 hrs by resazurin test. Format: functional, organism-based. A digest of the protocol:
(§3)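 Tested with and without sublethal caspofungin (0.015 μg/mL for A. fumigatus, 0.03 μg/mL for C. albicans) at 37 °C for 24 h. Resazurin 0.002% added 3–4 h before reading; fluorescence read at ex 570/em 615 nm. C. albicans was grown overnight in SDB, set to OD600 0.25 in RPMI-modified medium (pH 7.1) and diluted 1:10. Run in triplicate.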
Background: Alamar Blue is a resazurin reagent that responds to reducing activity.

Assay [8] has as its system Candida albicans. Briefly: Antifungal activity against Candida albicans MY1055 after 24 hrs by resazurin test in presence of caspofungin. Format: functional. Conditions: MY1055, 24 h. A digest of the protocol: as §3
Assay [9] deals with Aspergillus fumigatus. The experiment in a line: Antifungal activity against Aspergillus fumigatus ATCC 46645 after 24 hrs by resazurin test in presence of caspofungin. The class given is functional. The conditions noted are these: ATCC 46645, 24 h. A digest of the protocol: as §3
Assay [10] relates to Candida albicans. Briefly: Antifungal activity against Candida albicans MY1055 at 8 ug/ml after 24 hrs by resazurin test. The class given is functional, organism-based. A digest of the protocol: as §3
Assay [11] relates to Aspergillus fumigatus. The experiment in a line: Potentiation of caspofungin-induced antifungal activity against Aspergillus fumigatus ATCC 46645 at 2 ug/ml after 24 hrs by checkerboard method relative to control. The class given is functional. In outline:
as §1

For assay [12], the system named is Nakaseomyces glabratus. The experiment in a line: Antifungal activity against Candida glabrata MY992 at 8 ug/ml after 24 hrs by resazurin test. The class given is functional, organism-based.

pIC50: −log10 of the molar value. In brackets after ≈: the same amount, converted by molar mass. Activity calls are given as the source filed them. Non-standard residues stand in square brackets, D forms with d. Residues, ends and D or L forms follow the SMILES beside them. *: point of attachment. Pro(4R-Me) = C[C@H]1CN[C@H](C(=O)O)C1; Oleoyl = CCCCCCCC/C=C\CCCCCCCC(=O)*; hSer = N[C@@H](CCO)C(=O)O; Alaol = C[C@@H](CO)N* Where only a bound is given, the exact number is not on record here.

The pIC50 is −log10 of the IC50, conventionally taken in molar units. Consider `CC[C@H](C)C[C@H](C)CCCCCCCCC(=O)N[C@H]1C[C@@H](O)[C@@H](NCCN)NC(=O)[C@@H]2[C@@H](O)CCN2C(=O)[C@H]([C@H](O)CCN)NC(=O)[C@H]([C@H](O)[C@@H](O)c2ccc(O)cc2)NC(=O)[C@@H]2C[C@@H](O)CN2C(=O)[C@H]([C@@H](C)O)NC1=O` [CASPOFUNGIN], for which, in the assay with Aspergillus fumigatus [1], the pIC50 was 7.48.

One may read the MIC as the smallest concentration in the dilution series that meets the test's criterion for growth inhibition. As a reminder, the MIC80 is the lowest concentration that inhibits either 80% of growth or 80% of the strains tested, depending on the study. `CCCCCCCC/C=C\CCCCCCCC(=O)N[C@H](C(=O)N1C[C@H](C)C[C@H]1C(=O)N[C@H](C(=O)N[C@@H](CCOC(C)=O)C(=O)N[C@@H](C)C=O)C(C)C)[C@@H](C)O` (Oleoyl-T[Pro(4R-Me)]V[hSer](Ac)A-aldehyde): the minimal inhibitory concentration (MIC) is 2 µg/mL (≈ 2.53 µM) in the assay on Candida albicans [2]; 2 µg/mL (≈ 2.53 µM) against Candida parapsilosis; greater than 32 µg/mL in the assay with Candida albicans [3]; 0.5 µg/mL (≈ 0.631 µM) against Candida tropicalis; 2 µg/mL (≈ 2.53 µM) with Nakaseomyces glabratus [4]; greater than 32 µg/mL in the assay on Aspergillus fumigatus [5]. Besides, the MIC amounted to 4 µg/mL (≈ 5.05 µM) with Pichia kudriavzevii and 2 µg/mL (≈ 2.53 µM) with Clavispora lusitaniae. In addition, in the assay on Aspergillus fumigatus [5], the MIC80 amounted to 8 µg/mL (≈ 10.1 µM).

Take `CCCCCCCC/C=C\CCCCCCCC(=O)N[C@H](C(=O)N1C[C@H](C)C[C@H]1C(=O)N[C@H](C(=O)N[C@@H](CCO)C(=O)N[C@@H](C)CO)C(C)C)[C@@H](C)O` (Oleoyl-T[Pro(4R-Me)]V[hSer]-Alaol): the MIC against Candida albicans [2], with Candida parapsilosis, against Candida tropicalis, with Nakaseomyces glabratus [4], in the assay with Pichia kudriavzevii and against Clavispora lusitaniae was greater than 32 µg/mL each time.

Take `CCCCCCCC/C=C\CCCCCCCC(=O)N[C@H](C(=O)N1C[C@H](C)C[C@H]1C(=O)N[C@H](C(=O)N[C@@H](CCO)C(=O)N[C@@H](C)C=O)C(C)C)[C@@H](C)O` (Oleoyl-T[Pro(4R-Me)]V[hSer]A-aldehyde): the MIC is 2 µg/mL (≈ 2.67 µM) with Candida albicans [2]; 2 µg/mL (≈ 2.67 µM) with Candida parapsilosis; greater than 32 µg/mL with Candida albicans [3]; 0.5 µg/mL (≈ 0.667 µM) in the assay on Candida tropicalis; 2 µg/mL (≈ 2.67 µM) against Nakaseomyces glabratus [4]; greater than 32 µg/mL against Aspergillus fumigatus [5]. Moreover, the MIC against Pichia kudriavzevii and against Clavispora lusitaniae was 2 µg/mL (≈ 2.67 µM) throughout. In the assay on Aspergillus fumigatus [5], the MIC80 stood at 8 µg/mL (≈ 10.7 µM).

As for `CCCCCCCCCCCC(=O)N[C@@H](CCC(N)=O)C(=O)N[C@@H]1C(=O)NCCC(=O)N[C@H](Cc2c[nH]c3ccccc23)C(=O)N[C@@H](CO)C(=O)N[C@H](Cc2ccccc2)C(=O)O[C@@H]1C`, the result in the assay with Candida albicans [6] was Active. For the same molecule, the result in the assay on Aspergillus fumigatus [7], in the assay with Candida albicans [10] and in the assay with Nakaseomyces glabratus [12] was inactive. For the same molecule, the figures for the MIC in the assay on Candida albicans [8] and in the assay on Aspergillus fumigatus [9] were 2 µg/mL and 4 µg/mL, respectively. Further, the “fold change (FC)” value with Aspergillus fumigatus [11] amounted to 5.3.

The record behind these values is ChEMBL document CHEMBL3576779, “Cyclic colisporifungin and linear cavinafungins, antifungal lipopeptides isolated from Colispora cavincola” (J Nat Prod, 2015).
